Measurements as given in ChEMBL document CHEMBL1275400, “Design, synthesis, and DNA-binding of N-alkyl(anilino)quinazoline derivatives” (J Med Chem, 2010).
The source made the active and inactive calls. No cut-off for these calls is given here.

Columns and labels:
[1] = system: Nucleic Acid; experiment: Binding affinity to poly(dA-dT)2 in BPE buffer assessed as change in melting temperature at drug/DNA base pair ratio 1; type: nucleic-acid assay
In short: (§1)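 Melting curves are read at 260 nm in BPE buffer, pH 7.1 (6 mM Na2HPO4, 2 mM NaH2PO4, 1 mM EDTA), in Peltier-heated 10 mm quartz cuvettes. Temperature rises from 20 to 100 °C at 1 °C/min and is monitored with a platinum probe. Tm is taken as the midpoint of the hyperchromic transition.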

[2] = system: Calf thymus DNA; experiment: Binding affinity to calf thymus DNA in BPE buffer assessed as change in melting temperature at drug/DNA base pair ratio 1; type: nucleic-acid assay; details: Bos taurus; in short: as §1
[3] = target: T1, DNA topoisomerase 1 (Homo sapiens) (UniProt P11387); experiment: Inhibition of human recombinant topoisomerase 1-mediated supercoiled pUC19 DNA relaxation up to 100 uM […] by agarose gel electrophoresis analysis; details: in the assay text read “45 mins” for “2 hrs”
T1 sequence (whole entry): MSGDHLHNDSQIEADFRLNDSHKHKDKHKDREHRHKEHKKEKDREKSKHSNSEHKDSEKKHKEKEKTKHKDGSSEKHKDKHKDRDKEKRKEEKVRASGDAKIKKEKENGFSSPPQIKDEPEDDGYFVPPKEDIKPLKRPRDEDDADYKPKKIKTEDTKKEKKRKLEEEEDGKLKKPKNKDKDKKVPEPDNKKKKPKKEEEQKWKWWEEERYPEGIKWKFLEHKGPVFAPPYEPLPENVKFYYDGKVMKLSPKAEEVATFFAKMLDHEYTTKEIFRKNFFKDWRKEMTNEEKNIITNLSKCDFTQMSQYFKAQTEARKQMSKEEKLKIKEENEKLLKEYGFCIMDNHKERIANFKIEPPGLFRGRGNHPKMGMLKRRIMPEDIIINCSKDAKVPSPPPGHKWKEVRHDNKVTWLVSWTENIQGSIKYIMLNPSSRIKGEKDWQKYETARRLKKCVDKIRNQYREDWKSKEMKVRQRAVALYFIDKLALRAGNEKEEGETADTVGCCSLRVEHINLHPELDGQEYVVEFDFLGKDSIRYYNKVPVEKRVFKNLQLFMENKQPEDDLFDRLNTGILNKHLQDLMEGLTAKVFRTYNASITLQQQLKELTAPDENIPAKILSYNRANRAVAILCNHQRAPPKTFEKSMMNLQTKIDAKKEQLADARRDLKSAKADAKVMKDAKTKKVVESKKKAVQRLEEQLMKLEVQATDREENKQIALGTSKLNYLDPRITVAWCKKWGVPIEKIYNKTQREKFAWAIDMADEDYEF
In short: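 Supercoiled pUC19 (130 ng) is incubated with 4 units of recombinant human topoisomerase I for 45 min at 37 °C. The relaxation buffer is 50 mM Tris pH 7.8, 50 mM KCl, 10 mM MgCl2, 1 mM DTT and 1 mM EDTA, with graded drug. Reactions are stopped with 0.25% SDS and 250 μg/mL proteinase K. Samples are run on 1% agarose for 2 h at 120 V and stained with ethidium bromide.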

[4] = system: Calf thymus DNA; experiment: Binding affinity to calf thymus DNA at drug/DNA base pair ratio up to 4 by circular dichroism analysis; type: nucleic-acid assay; details: Bos taurus
In short: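 CD spectra are recorded in 1 mM sodium cacodylate buffer, pH 7.0, in 10 mm quartz cuvettes, averaging four scans. A 50 μM drug solution is diluted stepwise with 5 mM DNA. Alternatively, the drug–DNA complex at high P/D is diluted with pure ligand solution to reach the desired drug/DNA ratio.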

[5] = system: Calf thymus DNA; experiment: Binding affinity to calf thymus DNA in BPE buffer at drug/DNA base pair ratio up to 10 by UV spectroscopic analysis; type: nucleic-acid assay; details: Bos taurus
In short: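 Absorption spectra are recorded in BPE buffer, pH 7.1, at a constant drug concentration of 20 μM. Aliquots of concentrated calf thymus DNA are added to cover a range of DNA-phosphate/drug ratios.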

[6] = system: HT-29; experiment: Antiproliferative activity against human HT-29 cells after 72 hrs by MTS assay; type: functional, cell-based; details: HT-29, 72 h
[7] = system: PC-3; experiment: Antiproliferative activity against human PC3 cells after 72 hrs by MTS assay; type: functional, cell-based; details: PC-3, 72 h
[8] = system: MCF7; experiment: Antiproliferative activity against human MCF7 cells after 72 hrs by MTS assay; type: functional, cell-based; details: MCF7, 72 h
[9] = system: Nucleic Acid; experiment: Binding affinity to DNA assessed as inhibition of cleavage of DNA substrate by densitometric analysis; type: nucleic-acid assay
[10] = system: Calf thymus DNA; experiment: Binding affinity to calf thymus DNA by fluorescence titration assay; type: nucleic-acid assay, Bos taurus
In short: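 Intrinsic drug fluorescence is measured at room temperature with excitation at 360 nm and emission scanned over 380–520 nm. Drug is held at 10 μM with DNA at 0.01–1 mM, each sample prepared separately. The apparent KD is obtained by nonlinear least-squares fitting to KD = [ligand][DNA]/[ligand-DNA].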

[11] = system: Nucleic Acid; experiment: Binding affinity to DNA assessed as inhibition of cleavage of DNA substrate up to 100 uM by Dnase1 footprinting assay; type: nucleic-acid assay
In short: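 DNase I is then added to a final concentration of about 0.01 unit/mL. Digestion runs 3 min and is stopped by freeze-drying. Protected sites are localized on the gel.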

| ΔTm [1] | ΔTm [2] | Compound | other results |
| --- | --- | --- | --- |
| 12.2 °C | 8.1 °C | COc1cc2ncnc(N(C)c3cccc(Br)c3)c2cc1OC | inhibition [3]: inactive |
| 0.3 °C | 1.8 °C | COc1cc2ncnc(Nc3cccc(Cl)c3)c2cc1OC |  |
| 12.4 °C | 5.8 °C | COc1cc2ncnc(N(c3ccc(C)c(Br)c3)C(C)C)c2cc1OC |  |
| 0.2 °C | 3.9 °C | COc1cc2ncnc(Nc3ccc(Br)cc3)c2cc1OC |  |
| 20 °C | 9.9 °C | COc1cc2ncnc(N(CCN(C)C)c3ccc(C)c(Br)c3)c2cc1OC |  |
| 0.5 °C | 0.1 °C | COc1cc2ncnc(Nc3ccc(C(F)(F)F)cc3)c2cc1OC |  |
| 8.1 °C | 5.7 °C | CCCCNC(=O)Nc1cccc(N(C)c2ncnc3cc(OC)c(OC)cc23)c1 |  |
| 9.8 °C | 7.3 °C | COc1cc2ncnc(N(C)c3cccc(F)c3)c2cc1OC |  |
| 11.3 °C | 7.3 °C | COc1cc2ncnc(N(C)c3ccc(C)c(F)c3)c2cc1OC |  |
| 7.9 °C | 5.2 °C | CCNC(=O)Nc1cccc(N(C)c2ncnc3cc(OC)c(OC)cc23)c1 |  |
| 0.5 °C | 1.2 °C | COc1cc2ncnc(Oc3ccc(F)c(Cl)c3)c2cc1OC |  |
| 0.5 °C | 0.3 °C | Fc1cc(Br)ccc1Nc1ncnc2cc3c(cc12)OCO3 |  |
| 11 °C | 7.8 °C | COc1cc2ncnc(N(C)c3ccc(C)c(C(F)(F)F)c3)c2cc1OC |  |
| 24.1 °C | 14 °C | CCN(CC)CCN(c1ccc(C)c(Br)c1)c1ncnc2cc(OC)c(OC)cc12 | Activity [9]: Active; Activity [4]: Active; Kd [10]: 40.2 µM; Activity [11]: Active; Activity [5]: Active; IC50 [6]: 5.6 µM; inhibition [3]: inactive; IC50 [7]: > 10 µM; IC50 [8]: 6.8 µM |
| 0.5 °C | 0.2 °C | COc1cc2ncnc(Nc3ccc(C)c(F)c3)c2cc1OC |  |
| 13.7 °C | 8.9 °C | COc1cc2ncnc(N(C)c3ccc(C)c(Cl)c3)c2cc1OC |  |
| 9.6 °C | 6.5 °C | COc1cc2ncnc(N(Cc3ccccc3)c3ccc(C)c(Br)c3)c2cc1OC |  |
| 10.8 °C | 6 °C | COc1cc2ncnc(N(C)c3ccc(Br)cc3)c2cc1OC |  |
| 0.5 °C | 0.8 °C | COc1cc2ncnc(Oc3ccc(Br)cc3F)c2cc1OC |  |
| 4.6 °C | 2.8 °C | CN(c1ccc(F)c(Cl)c1)c1ncnc2cc3c(cc12)OCO3 |  |
| 0.5 °C | 0.4 °C | COc1cc2ncnc(Oc3cccc(NC(=O)Nc4ccccc4)c3)c2cc1OC |  |
| 0.5 °C | 0.3 °C | COc1ccc(NC(=O)Nc2ccc(Oc3ncnc4cc(OC)c(OC)cc34)cc2)cc1 |  |
| 12.4 °C | 7.7 °C | COc1cc2ncnc(N(C)c3cccc(Cl)c3)c2cc1OC |  |
| 0.5 °C | 0.2 °C | COc1cc2ncnc(Nc3cccc(C(F)(F)F)c3)c2cc1OC |  |
| 0.4 °C | 0.3 °C | COc1cc2ncnc(Nc3ccc(C)c(Cl)c3)c2cc1OC |  |
| 3.3 °C | 1.4 °C | COc1cc2ncnc(N(C)c3ccc(Br)cc3F)c2cc1OC |  |
| 13.4 °C | 8.8 °C | CCN(c1ccc(C)c(Br)c1)c1ncnc2cc(OC)c(OC)cc12 |  |

Continued, molecule first:

| Compound | ΔTm [1] | ΔTm [2] | other results |
| --- | --- | --- | --- |
| COc1cc2ncnc(Nc3ccc(C)c(Br)c3)c2cc1OC | 0.4 °C | 0.2 °C |  |
| COc1cc2ncnc(N(C)c3ccc(NC(=O)Nc4ccccc4)cc3)c2cc1OC | 0.6 °C | 0.4 °C |  |
| COc1ccc(NC(=O)Nc2cccc(Oc3ncnc4cc(OC)c(OC)cc34)c2)cc1 | 0.3 °C | 0.2 °C |  |
| COc1cc2ncnc(Nc3cccc(Br)c3)c2cc1OC | 0.4 °C | 0.2 °C | Activity [4]: Active; Activity [5]: Active; IC50 [6]: 10.1 µM; inhibition [3]: inactive; IC50 [7]: > 10 µM; IC50 [8]: 4.7 µM |
| COc1cc2ncnc(N(C)c3ccc(C)c(Br)c3)c2cc1OC | 15 °C | 8.4 °C | Activity [9]: Active; Activity [4]: Active; Kd [10]: 326 µM; Activity [11]: Active; Activity [5]: Active; IC50 [6]: 6.3 µM; inhibition [3]: inactive; IC50 [7]: 9.5 µM; IC50 [8]: 9.9 µM |
| COc1cc2ncnc(Oc3cccc(Br)c3)c2cc1OC | 0.7 °C | 0.7 °C |  |
| COc1cc2ncnc(N(C)c3ccc(F)c(Cl)c3)c2cc1OC | 10.5 °C | 6.1 °C |  |
| COc1cc2ncnc(N(CCN3CCCCC3)c3ccc(C)c(Br)c3)c2cc1OC | 27.7 °C | 13.5 °C | Activity [11]: Active |
| Fc1ccc(Nc2ncnc3cc4c(cc23)OCO4)cc1Cl | 0.4 °C | 0.3 °C |  |
| COc1cc2ncnc(Oc3ccc(NC(=O)Nc4ccccc4)cc3)c2cc1OC | 0.5 °C | 0.4 °C |  |
| COc1cc2ncnc(N(C)c3cccc(NC(=O)NC4CCCCC4)c3)c2cc1OC | 9.7 °C | 5.7 °C |  |
| COc1cc2ncnc(N(C)c3cccc(C)c3)c2cc1OC | 9.7 °C | 7.1 °C |  |
| COc1cc2ncnc(Nc3cccc(C)c3)c2cc1OC | 0.3 °C | 0.3 °C |  |
| COc1ccc(NC(=O)Nc2cccc(N(C)c3ncnc4cc(OC)c(OC)cc34)c2)cc1 | 11 °C | 6.8 °C |  |
| COc1cc2ncnc(N(C)c3ccc(C(F)(F)F)cc3)c2cc1OC | 9.1 °C | 6.5 °C |  |
| COc1cc2ncnc(N(C)c3cccc(NC(=O)Nc4ccc(F)c(Cl)c4)c3)c2cc1OC | 10.5 °C | 7.7 °C |  |
| COc1cc2ncnc(N(C)c3cccc(C(F)(F)F)c3)c2cc1OC | 9.5 °C | 5.8 °C |  |
| CN(c1ccc(Br)cc1F)c1ncnc2cc3c(cc12)OCO3 | 4.2 °C | 3.6 °C |  |
| CCCN(c1ccc(C)c(Br)c1)c1ncnc2cc(OC)c(OC)cc12 | 12.6 °C | 7 °C |  |
| CCCCNC(=O)Nc1ccc(N(C)c2ncnc3cc(OC)c(OC)cc23)cc1 | 0.4 °C | 0.3 °C |  |
| COc1cc2ncnc(N(C)c3cc(Br)ccc3Br)c2cc1OC | 3.3 °C | 1.6 °C |  |
| COc1cc2ncnc(Nc3ccc(F)c(Cl)c3)c2cc1OC | 0.4 °C | 0.2 °C |  |
| COc1cc2ncnc(Nc3cc(Br)ccc3Br)c2cc1OC | 0.5 °C | 0.4 °C |  |
| COc1cc2ncnc(Nc3ccc(Br)cc3F)c2cc1OC | 0.3 °C | 0.1 °C |  |
| COc1cc2ncnc(N(C)c3cccc(NC(=O)Nc4ccccc4)c3)c2cc1OC | 9.9 °C | 6 °C |  |
| COc1cc2ncnc(Nc3ccc(C)c(C(F)(F)F)c3)c2cc1OC | 0.5 °C | 0.4 °C |  |
| COc1cc2ncnc(Nc3cccc(F)c3)c2cc1OC | 0.4 °C | 0.2 °C |  |
